Screening data (PubChem)
Only some compounds are listed: those with a hit (about 3.2% of all), similar ones and a draw of the others.
zfTRPN1 agonist: zebrafish TRPN1 channel agonists, primary screen, cell-based, HEK293, calcium fluorescence; HEK293 zebrafish TRPN1-YFP, Fluo-8 calcium fluorescence; 100% = response to 87 µM carbachol; activation, % at 3 µM; hit rate 0.18% among 220,000;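 active = activation above its plate's cutoff, the mean activation of test wells on that plate plus 3 SD, cut at about 19% in these data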
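Assay system: Zebrafish TRPN1-YFP in HEK293 cells | Incubation: Dye loading 1 h at 37 °C, then 30 min room temperature | Measured by: Kinetic Fluo-8 fluorescence, ex 470-495, em 515-575 nm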
CHO parental Ca: ATP-evoked calcium signal inhibitors, parental CHO, primary screen, counter-screen for OX1R antagonist project, cell-based, fluorescence, Fluo-8 calcium dye. parental CHO-K1, ATP-induced calcium, Fluo-8 fluorescence. inhibition, % at 5.6 µM. hit rate 0.63% among 330,000. AID 463079, 2010;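 active = inhibition above that plate's mean sample inhibition plus 3 SD, cut at about 26% in these data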
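Assay system: parental CHO cells; Read-out basis: percent inhibition of ATP-evoked calcium rise, normalized to controls; Benchmarks: ATP and no-ATP DMSO wells; Compound dosing: single nominal dose of 5.6 µM per compound; Signal: Fluo-8 calcium dye fluorescence; Also added: ATP as calcium-mobilizing challenge; Repeats: singlicate.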
OX1R antag-1: antagonists of human orexin 1 receptor (OX1R); hit rate 1.8% among 330,000; OX1R-expressing cells, FRET antagonist read-out; Orexin/Hypocretin receptor type 1 (Homo sapiens), O43613; AID 485270, 2010; inhibition, % at 6.6 µM; in the data active = inhibition mostly above about 38%, no sharp cut-off; inactive = mostly below about 40%
Target sequence (O43613 whole entry, looked up): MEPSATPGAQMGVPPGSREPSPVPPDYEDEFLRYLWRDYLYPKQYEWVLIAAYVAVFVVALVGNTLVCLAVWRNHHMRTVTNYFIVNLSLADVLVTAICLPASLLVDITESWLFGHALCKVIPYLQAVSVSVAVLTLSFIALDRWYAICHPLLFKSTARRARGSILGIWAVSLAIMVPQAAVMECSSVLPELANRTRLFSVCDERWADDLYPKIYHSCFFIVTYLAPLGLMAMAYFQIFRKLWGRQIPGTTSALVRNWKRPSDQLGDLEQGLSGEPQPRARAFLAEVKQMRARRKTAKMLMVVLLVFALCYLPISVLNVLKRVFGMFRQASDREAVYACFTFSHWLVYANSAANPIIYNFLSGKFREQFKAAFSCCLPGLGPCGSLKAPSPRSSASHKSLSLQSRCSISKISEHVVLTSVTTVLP
OX1R antag-2: OX1R (HCRTR1) antagonists, primary screen, fluorescence, CHO/OX1R cells, Fluo-8 calcium, orexin A; Fluo-8 calcium fluorescence; hit rate 0.43% among 330,000; AID 434989, 2010; inhibition, % at 5 µM;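 active = inhibition above its plate's threshold, mean inhibition of all tested compounds on the plate plus 3 SD, cut at about 37% in these data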
GPR7 antag: GPR7 receptor antagonists, primary screen, cell-based, fluorescence, single concentration | Neuropeptides B/W receptor type 1 (Homo sapiens), P48145 | GPR7-expressing cells, fluorescence antagonist assay | inhibition, % at 4.4 µM | hit rate 1.1% among 290,000; in the data active = inhibition above about 16%, passing the limit was not always enough;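 note: cells stimulated with the agonist NPW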
TRPML3 agonist: human TRPML3 channel agonists, primary screen, cell-based, HEK293 TRPML3-YFP, Fluo-8 calcium fluorescence, 3 µM; 100% = the carbachol control signal; Mucolipin-3 (Homo sapiens), Q8TDD5; hit rate 0.29% among 220,000; activation, % at 3 µM;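 active = activation above its plate's cutoff, the mean activation of the plate's test wells plus 3 SD, cut at about 12% in these data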
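Test system: HEK293 cells stably carrying human TRPML3-YFP; Doses: single dose, 3 µM final nominal compound, 0.3% DMSO final; Schedule: dye loading 1 h 37 °C then 30 min ambient, 125 s read; Technique: Fluo-8 calcium fluorescence; Benchmarks: high control carbachol 87 µM, low control DMSO.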
Numbers stand for hits; n = inactive; x = not tested or not shown.

SMILES	zfTRPN1 agonist	CHO parental Ca	OX1R antag-1	OX1R antag-2	GPR7 antag	TRPML3 agonist
Cc1ccc(CC(=O)Nc2cccc([N+](=O)[O-])c2)cc1	n	n	n	n	19	n
O=C(CSc1nnc2scc(-c3ccccc3)n12)Nc1nsc(-c2ccccc2)n1	n	n	72.6	n	n	n
Cc1cccc(-c2noc(CN(C(=O)c3ccc4c(c3)OCO4)C(C)C)n2)c1	n	n	69	n	n	n
CCCc1cc(=O)[nH]c(SCC(=O)Nc2cc(S(=O)(=O)N3CCOCC3)ccc2Cl)n1	x	n	n	n	x	x
CC(=O)NS(=O)(=O)c1ccc2c(c1)C(=O)c1cc(S(=O)(=O)NC(C)=O)ccc1-2	x	n	58	n	n	x
Oc1[nH]c2ccccc2c1C=Nc1ccc2c(c1)OCO2	n	n	59	n	n	n
O=C(CN1C(=O)/C(=C\c2ccccc2Br)Oc2ccccc21)NCCCN1CCOCC1	x	n	49.0	n	n	x
O=C(NCCO)/C(=C\c1ccc([N+](=O)[O-])o1)NC(=O)c1ccccc1	n	n	65	n	n	n
C/C(=N\NC(=O)c1cccc(N/N=C(\C)c2cc(O)ccc2O)c1)c1cc(O)ccc1O	n	n	n	n	n	n
CCc1nc2cccnc2n1-c1ccc(CC(=O)O)cc1	x	n	n	n	n	x
Cc1cc(C)c2c(n1)SCC(=O)N2CC(=O)Nc1ccc(Br)c(C)c1	x	n	n	n	n	x
CCOC(=O)/C(C(=Nc1ccccc1)Nc1ccccc1)=C(\C)O	x	n	n	n	n	x
C=CCc1ccc(O)c(-c2cc(CC=C)ccc2O)c1	n	40	n	47	n	n
CCCCCCCCCCCCCCCC[n+]1ccc(C(N)=O)cc1	n	98	n	78	n	n
CCCCCCCCCCn1c2c(c(=N)c3c1CCC3)CCC2	n	n	n	48	77	n
Cc1c(Cl)cccc1NC(=O)c1ncn[nH]1	n	n	n	n	n	n
O=C(NC1CCCC1)C(NS(=O)(=O)c1cccc2nsnc12)c1ccccc1 (centres undefined)	n	n	53	n	n	n
CCn1c(SCC(=O)N2CCCC2)nnc1-c1ccco1	x	n	n	n	n	x
Cn1c(O)c(N=NC(=O)CNC(=O)c2ccccc2)c2ccccc21	x	n	48	n	n	x
COc1ccc(C(CCNCc2ccccc2)c2ccc(F)cc2)cc1 (centres undefined)	n	n	n	n	n	n
CC1CN(C(=O)c2ccccc2NS(=O)(=O)c2ccc(Cl)cc2)CC(C)O1 (centres undefined)	x	n	n	n	x	x
CCCCNC(=S)Nc1ccc(C(F)(F)F)cc1	n	71	n	n	n	n
O=C(Cc1csc(NC(=O)Nc2ccc(Cl)cc2)n1)NC1CCCC1	x	35	n	n	x	x
Cc1cc(C)n(Cc2ccc(Cl)nc2)n1	n	n	n	n	n	n
COc1ccc(S(=O)(=O)Nc2cc3c4c(c2)CCN4C(=O)CC3)cc1C	x	n	n	n	x	x
O=C(CCN1C(=O)c2ccc([N+](=O)[O-])cc2C1=O)Nc1cccc(O)c1	n	n	46	n	n	n
COc1ccc2oc3ccc(OC)cc3c(=O)c2c1	n	n	61.7	n	n	n
COC(=O)C1CCCN1S(=O)(=O)c1ccc2ccccc2c1 (centres undefined)	n	n	n	n	n	n
c1ccc2sc(SCSc3nc4ccccc4s3)nc2c1	n	n	n	n	n	n
O=C(/C=C/c1ccc(Br)cc1)c1ccco1	n	n	n	n	22.2	n
